# Measured values reported in ChEMBL document CHEMBL1137767, “2-(3-Aryl-2-propenoyl)-3-methylquinoxaline-1,4-dioxides: a novel cluster of tumor-specific cytotoxins which reverse multidrug resistance” (Bioorg Med Chem, 2009).
# Legend:
# HSC-2 = test: Cytotoxicity against human HSC2 cells after 48 hrs; format: functional; settings: HSC-2, 48 h
# [1] = Growth inhibition of human Molt4/C8 cells after 3 days; format: functional, cell-based; settings: MOLT-4, 72 h
# Summary of the method: (§1)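 Human CEM and Molt 4/C8 T-lymphocytes were grown for three days with or without serial dilutions of the compound. IC50 is the concentration that inhibits cell growth by 50%.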
# [2] = Cytotoxicity against human HPLF cells after 48 hrs; format: cell-based
# HSC-3 = test: Cytotoxicity against human HSC3 cells after 48 hrs; format: functional; settings: HSC-3, 48 h
# [3] = biological target: T1, ATP-dependent translocase ABCB1 (Homo sapiens, UniProt P08183); test: Reversal of P-glycoprotein-mediated multidrug resistance in human MDR1 gene transfected mouse L5178Y cells assessed as fluorescence activity ratio at 20 uM by rhodamine 123 accumulation assay; format: cell-based
# T1 sequence (P08183 whole entry): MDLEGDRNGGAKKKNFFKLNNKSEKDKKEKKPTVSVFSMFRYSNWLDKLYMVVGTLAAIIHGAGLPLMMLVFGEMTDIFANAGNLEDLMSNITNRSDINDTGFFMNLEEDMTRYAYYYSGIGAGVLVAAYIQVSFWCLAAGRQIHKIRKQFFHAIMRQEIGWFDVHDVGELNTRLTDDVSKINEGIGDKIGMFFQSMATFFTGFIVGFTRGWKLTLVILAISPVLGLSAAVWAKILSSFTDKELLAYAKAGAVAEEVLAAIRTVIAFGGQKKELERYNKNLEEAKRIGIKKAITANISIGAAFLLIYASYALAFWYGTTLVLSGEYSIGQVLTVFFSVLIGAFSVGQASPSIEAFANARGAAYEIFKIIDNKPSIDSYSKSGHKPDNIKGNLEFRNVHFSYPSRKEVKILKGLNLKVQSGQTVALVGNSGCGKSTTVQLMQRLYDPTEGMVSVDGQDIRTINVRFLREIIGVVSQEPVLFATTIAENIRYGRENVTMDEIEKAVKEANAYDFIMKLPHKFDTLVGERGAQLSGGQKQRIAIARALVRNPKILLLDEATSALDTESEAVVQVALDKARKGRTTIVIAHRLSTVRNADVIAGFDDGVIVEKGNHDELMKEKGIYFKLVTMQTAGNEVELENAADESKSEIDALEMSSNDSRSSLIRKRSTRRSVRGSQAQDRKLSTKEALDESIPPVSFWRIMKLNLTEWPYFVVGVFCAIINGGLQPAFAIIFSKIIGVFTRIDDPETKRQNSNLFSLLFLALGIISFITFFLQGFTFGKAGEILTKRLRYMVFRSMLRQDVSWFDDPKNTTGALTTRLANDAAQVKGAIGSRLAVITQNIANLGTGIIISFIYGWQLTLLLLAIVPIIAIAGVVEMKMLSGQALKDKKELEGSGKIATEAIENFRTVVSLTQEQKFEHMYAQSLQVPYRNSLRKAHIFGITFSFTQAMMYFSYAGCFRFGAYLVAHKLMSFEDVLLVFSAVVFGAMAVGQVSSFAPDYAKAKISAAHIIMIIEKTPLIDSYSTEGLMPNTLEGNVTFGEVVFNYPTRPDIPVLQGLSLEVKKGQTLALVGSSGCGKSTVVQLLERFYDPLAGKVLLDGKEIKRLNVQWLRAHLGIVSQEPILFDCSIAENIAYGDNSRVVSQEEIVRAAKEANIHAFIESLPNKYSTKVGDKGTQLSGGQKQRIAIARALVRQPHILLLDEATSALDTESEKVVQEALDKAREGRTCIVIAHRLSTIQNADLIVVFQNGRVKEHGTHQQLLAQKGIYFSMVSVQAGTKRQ
# Summary of the method: (§2)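 Murine L-5178Y lymphoma cells transfected with human MDR1 gene (P-gp-overexpressing), alongside parental cells, treated or untreated with compound; rhodamine 123 accumulation measured by fluorescence; FAR = ratio of fluorescence intensity in treated versus untreated cells, values above 1 taken as MDR reversal.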
# [4] = Cytotoxicity against human HGF cells after 48 hrs; format: cell-based
# [5] = Cytotoxicity against human HPC cells after 48 hrs; format: cell-based
# HSC-4 = test: Cytotoxicity against human HSC4 cells after 48 hrs; format: functional; settings: HSC-4, 48 h
# HL-60 = test: Cytotoxicity against human HL60 cells after 48 hrs; format: functional; settings: HL-60, 48 h
# [6] = biological target: T1, ATP-dependent translocase ABCB1; test: Reversal of P-glycoprotein-mediated multidrug resistance in human MDR1 gene transfected mouse L5178Y cells assessed as fluorescence activity ratio at 200 uM by rhodamine 123 accumulation assay; format: cell-based; summary of the method: as §2
# CCRF-CEM = test: Growth inhibition of human CEM cells after 3 days; format: functional, cell-based; settings: 72 h; summary of the method: as §1
Compound,CC50 (HSC-2),IC50 [1],CC50 at 48 h [2],CC50 (HSC-3),Ratio [3],CC50 at 48 h [4],CC50 at 48 h [5],CC50 (HSC-4),CC50 (HL-60),Ratio [6],IC50 (CCRF-CEM)
Cc1c(C(=O)/C=C/c2cccc([N+](=O)[O-])c2)[n+]([O-])c2ccccc2[n+]1[O-],34 µM,16.3 µM,18 µM,122 µM,1.89,47 µM,46 µM,54 µM,62 µM,3.75,15.8 µM
Cc1c(C(=O)/C=C/c2ccc(Br)cc2)[n+]([O-])c2ccccc2[n+]1[O-],19 µM,17.1 µM,26 µM,56 µM,2.03,53 µM,43 µM,36 µM,23 µM,2.81,11.6 µM
Cc1c(C(=O)/C=C/c2ccccc2)[n+]([O-])c2ccccc2[n+]1[O-],8.4 µM,6.76 µM,35 µM,9.7 µM,10.9,32 µM,36 µM,9.6 µM,4.1 µM,36.8,5.92 µM
